Experimental data from ChEMBL document CHEMBL1949593, “Stilbene-chalcone hybrids: design, synthesis, and evaluation as a new class of antimalarial scaffolds that trigger cell death through stage specific apoptosis” (J Med Chem, 2012).
Blank lines part the entries; values can stand above or below the molecule they belong to.

Legend:
Plasmodium falciparum [1] = assay: Antimalarial activity against ring stage chloroquine-sensitive Plasmodium falciparum 3D7 infected in human O positive erythrocytes after 48 hrs by SYBR green 1 fluorescence assay; type: functional, organism-based; conditions: 3D7, 48 h
Summary of the method: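 P. falciparum 3D7 in O+ human erythrocytes in complete RPMI with Albumax at 37 °C under 5% O2/5% CO2. Culture was sorbitol-synchronized to rings and plated at 2% hematocrit, 1% parasitemia. Drug range was 0–100 μM with 0.4% final DMSO, in triplicate. After 48 h, SYBR Green I fluorescence was read (ex 497/em 520 nm). IC50 was taken by visual matching of 50% growth inhibition.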

[2] = Resistance index, ratio of IC50 for ring stage chloroquine-resistant Plasmodium falciparum Dd2 to IC50 for ring stage chloroquine-sensitive Plasmodium falciparum 3D7; type: functional
[3] = Therapeutic index, ratio of IC50 for […] cells to IC50 for ring stage chloroquine-sensitive Plasmodium falciparum 3D7; type: cell-based; conditions: mouse, read-out: Ratio IC50
Summary of the method: (§1)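 HeLa or L929 fibroblasts were seeded at 10^4 cells per well in RPMI with 10% FBS, left overnight, then exposed 24 h at 37 °C, 5% CO2. MTT was added for 3 h; formazan was dissolved in DMSO and read at 570 nm. IC50 came from dose–response curves. Index = IC50(mammalian)/IC50(Pf 3D7, SYBR Green assay).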

[4] = Therapeutic index, ratio of IC50 for human HeLa cells to IC50 for ring stage chloroquine-sensitive Plasmodium falciparum 3D7; type: cell-based; conditions: read-out: Ratio IC50; summary of the method: as §1
[5] = Resistance index, ratio of IC50 for ring stage chloroquine-resistant Plasmodium falciparum INDO to IC50 for ring stage chloroquine-sensitive Plasmodium falciparum 3D7; type: functional
Plasmodium falciparum [6] = assay: Antimalarial activity against ring stage chloroquine-resistant Plasmodium falciparum INDO infected in human O positive erythrocytes after 48 hrs by SYBR green 1 fluorescence assay; type: functional, organism-based
Summary of the method: (§2)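 Ring-stage cultures were sorbitol-synchronized in O+ human erythrocytes in RPMI 1640 with 0.5% Albumax, hypoxanthine and gentamicin, then plated at 2% hematocrit and 1% parasitemia. Drugs were tested at 0–100 μM (final DMSO 0.4%) in triplicate for 48 h at 37 °C under 5% O2/5% CO2/90% N2. Read-out was SYBR Green I (ex 497/em 520 nm). IC50 was read visually as 50% growth inhibition, with chloroquine as control.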

Plasmodium falciparum [7] = assay: Antimalarial activity against ring stage chloroquine-resistant Plasmodium falciparum Dd2 infected in human O positive erythrocytes after 48 hrs by SYBR green 1 fluorescence assay; type: functional, organism-based; conditions: Dd2, 48 h; summary of the method: as §2
[8] = Inhibition of Plasmodium falciparum falcipain-2 using benzyloxycarbonyl-Phe-Arg-7-amino-4-methyl coumarin hydrochloride as substrate preincubated for 10 mins prior substrate addition by fluorimetric assay
Summary of the method: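 Recombinant falcipain-2 (2 μg) was preincubated 10 min at room temperature with or without compound, in triplicate. Buffer was 100 mM sodium acetate pH 5.5 with 10 mM DTT and 1% final DMSO. Z-Phe-Arg-AMC was then added at 10 μM final. AMC release was read at ex 355/em 460 nm. IC50 was taken by visual matching of 50% inhibition.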

Structure (SMILES): O=C(/C=C/c1cccs1)c1ccc(/C=C/c2ccccc2)cc1
IC50 (Plasmodium falciparum [1]): 36.3 µM

Structure (SMILES): COc1cc(OC)c(OC)cc1/C=C/C(=O)c1ccc(/C=C/c2cc(OC)c(OC)c(OC)c2)cc1
Ratio IC50 [2]: 0.5
IC50 (Plasmodium falciparum [1]): 5.2 µM
selectivity ratio [3]: 29.8
selectivity ratio [4]: > 38.5
Ratio IC50 [5]: 0.4
IC50 (Plasmodium falciparum [6]): 2.08 µM
IC50 (Plasmodium falciparum [7]): 2.6 µM
IC50 [8]: 20.5 µM

Structure (SMILES): COc1cc(OC)c(OC)cc1/C=C/C(=O)c1cccc(C(=O)/C=C/c2cc(OC)c(OC)cc2OC)c1
IC50 (Plasmodium falciparum [1]): 2.8 µM

Structure (SMILES): COc1cc(OC)c(OC)cc1/C=C/C(=O)c1ccc(/C=C/c2ccc(O)c(O)c2)cc1
Ratio IC50 [2]: 1.7
IC50 (Plasmodium falciparum [1]): 4.2 µM
selectivity ratio [3]: 7.6
selectivity ratio [4]: > 23.8
Ratio IC50 [5]: 1.1
IC50 (Plasmodium falciparum [6]): 4.6 µM
IC50 (Plasmodium falciparum [7]): 7.1 µM
IC50 [8]: 19 µM

Structure (SMILES): COc1cc(/C=C/c2ccc(C(=O)/C=C/c3cc(OC)c(OC)cc3OC)cc2)ccc1O
Ratio IC50 [2]: 0.7
IC50 (Plasmodium falciparum [1]): 5.3 µM
selectivity ratio [3]: 4.7
selectivity ratio [4]: > 37.7
Ratio IC50 [5]: 0.5
IC50 (Plasmodium falciparum [6]): 2.65 µM
IC50 (Plasmodium falciparum [7]): 3.71 µM
IC50 [8]: 23 µM

More lines, now with the values ahead:

IC50 (Plasmodium falciparum [1]): 61 µM
Structure (SMILES): COc1cc(OC)c(OC)cc1/C=C/C(=O)c1ccc(O)cc1

IC50 (Plasmodium falciparum [1]): > 100 µM
Structure (SMILES): COc1cc(OC)c(OC)cc1/C=C/C(=O)c1ccc(/C=C/c2ccc(Cl)cc2)cc1

IC50 (Plasmodium falciparum [1]): 18 µM
Structure (SMILES): COc1cc(OC)c(OC)cc1/C=C/C(=O)c1ccc(/C=C/c2ccccc2)cc1

IC50 (Plasmodium falciparum [1]): 16 µM
Structure (SMILES): COc1cc(OC)c(/C=C/C(=O)c2ccc(/C=C/c3cc(OC)c(O)c(OC)c3)cc2)c(OC)c1

IC50 (Plasmodium falciparum [1]): > 100 µM
Structure (SMILES): COc1cc(OC)c(OC)cc1/C=C/C(=O)c1ccc(/C=C/c2cc(OC)c(OS(=O)(=O)c3ccc(C)cc3)c(OC)c2)cc1

IC50 (Plasmodium falciparum [1]): 34 µM
Structure (SMILES): COc1ccc(/C=C/C(=O)c2ccc(/C=C/c3ccc(O)c(OC)c3)cc2)cc1

IC50 (Plasmodium falciparum [1]): > 100 µM
Structure (SMILES): COc1cc(OC)c(OC)cc1/C=C/C(=O)c1ccc(/C=C/c2cc(OC)c(OS(=O)(=O)c3cc(Cl)cc(Cl)c3)c(OC)c2)cc1
